# Test results: publication PMC3827909 (The Journal of organic chemistry, 2013)
# pIC50: −log10 of the molar value.
# Experiments:
# [1] = Hydroxyl radical-scavenging assay; format: biochemical; conditions: ED50 <20 μM considered active
# Outline: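 In vitro scavenging assay run on the solvent partitions of the methanolic root-bark extract (hexanes, CHCl3, EtOAc, n-BuOH) and on pure isolates, with a positive control. ED50 is the concentration that scavenges hydroxyl radicals by 50%.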
# [2] = target: NF-κB p65 (Homo sapiens, UniProt Q04206); experiment: NF-κB p65 inhibition assay; format: cell-based
# [3] = test system: HT-29 human colon cancer cell line; experiment: Cytotoxicity against HT-29 cell line; format: cell-based; conditions: HT-29, read-out: cytotoxicity IC50 (concentration inhibiting HT-29 cell growth by 50%)
# Outline: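 Pure isolates were tested against HT-29 human colon cancer cells, with a positive control. IC50 is the concentration that inhibits HT-29 cell growth by 50%, and an IC50 below 10 μM is counted as active.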
# NF-κB p65, sequence (Q04206 whole entry): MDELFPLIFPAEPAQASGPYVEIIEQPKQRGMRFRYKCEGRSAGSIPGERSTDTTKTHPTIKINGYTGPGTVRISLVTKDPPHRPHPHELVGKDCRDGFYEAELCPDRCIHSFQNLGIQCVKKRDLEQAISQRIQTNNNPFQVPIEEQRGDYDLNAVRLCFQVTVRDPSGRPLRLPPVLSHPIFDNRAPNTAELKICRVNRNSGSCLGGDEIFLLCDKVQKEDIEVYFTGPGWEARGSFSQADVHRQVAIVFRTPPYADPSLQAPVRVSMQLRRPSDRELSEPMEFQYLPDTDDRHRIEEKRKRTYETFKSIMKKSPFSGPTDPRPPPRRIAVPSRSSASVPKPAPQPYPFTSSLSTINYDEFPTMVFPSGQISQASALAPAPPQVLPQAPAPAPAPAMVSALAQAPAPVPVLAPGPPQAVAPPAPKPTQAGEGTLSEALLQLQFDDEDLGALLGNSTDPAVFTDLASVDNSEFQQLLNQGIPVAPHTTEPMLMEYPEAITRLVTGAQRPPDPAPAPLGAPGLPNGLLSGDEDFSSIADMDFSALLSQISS
Compound,hydroxy radical-scavenging ED50 (concentration scavenging hydroxyl radical by 50%) [1] [µM],also measured
"CC1(C)c2cc3cc(-c4ccc(O)cc4O)c(=O)oc3cc2OC1CO (stereo not drawn) [compound 5, 6-(2,7-epoxy-3-methylbut-1-ol-3-yl)-2′,4′-dihydroxy-3-phenylcoumarin]",18.5,
"C=CC(C)(C)c1cc2cc(-c3ccc(O)cc3O)c(=O)oc2cc1O [compound 4, 7-hydroxy-6-(2-methylbut-3-en-2-yl)-2′,4′-dihydroxy-3-phenylcoumarin]",2.6,NF-κB p65 inhibitory activity retained relative to compound 1 ([2]; fraction of the activity of 1): one-tenth
"C=CC(C)(C)c1cc2c(cc1O)OC[C@H](c1cc(-c3oc4cc(O)ccc4c3C(=O)c3cc(C(C)(C)C=C)c(O)cc3O)c(O)cc1O)C2 [compound 3, sphenostylisin C]",0.94,
"C=CC(C)(O)Cc1cc2cc(-c3ccc(O)cc3O)c(=O)oc2cc1O (stereo not drawn) [compound 6, 7-hydroxy-6-(2-hydroxy-2-methylbut-3-en-1-yl)-2′,4′-dihydroxy-3-phenylcoumarin]",>20,
"C=CC(C)(CO)c1cc2c(=O)c(-c3ccc(O)cc3O)coc2cc1O (stereo not drawn) [compound 8, 7-hydroxy-6-(1-hydroxy-2-methylbut-3-en-2-yl)-2′,4′-dihydroxyisoflavone]",2.2,pIC50 [3]: < 5.00; pIC50 [2]: 6.35
"C=CC(C)(C)c1cc(-c2oc3cc(O)ccc3c2Cc2cc(-c3cc4cc(C(C)(C)C=C)c(O)cc4oc3=O)c(O)cc2O)c(O)cc1O [compound 2, sphenostylisin B]",0.73,
"O=c1c(O)c(-c2ccc(O)c(O)c2)oc2cc(O)cc(O)c12 [quercetin, reference compound]",1.2,
"C=CC(C)(O)Cc1cc(CC(=O)c2ccc(O)cc2O)c(O)cc1O (stereo not drawn) [compound 10, 2,4-dihydroxy-2′,4′-dihydroxy-5′-(2-hydroxy-2-methylbut-3-en-1-yl)deoxybenzoin]",0.60,pIC50 [3]: < 5.00; pIC50 [2]: < 4.70
"C=CC(C)(C)c1cc(C(=O)c2c(-c3cc(-c4cc5cc(C(C)(C)C=C)c(O)cc5oc4=O)c(O)cc3O)oc3cc(O)ccc23)c(O)cc1O [compound 1, sphenostylisin A]",0.71,NF-κB inhibitory potency relative to compound 3 ([2]; times more potency than compound 3): 75 times; NF-κB p65 inhibitory potency relative to the positive control rocaglamide ([2]; times more potent than rocaglamide): > 10 times
"C=CC(C)(CO)c1cc2cc(-c3ccc(O)cc3O)c(=O)oc2cc1O (stereo not drawn) [compound 7, 7-hydroxy-6-(1-hydroxy-2-methylbut-3-en-2-yl)-2′,4′-dihydroxy-3-phenylcoumarin]",>20,
"CC1(C)c2cc(CC(=O)c3ccc(O)cc3O)c(O)cc2OC1CO (stereo not drawn) [compound 9, 2,4-dihydroxy-2′-dihydroxy-5′-(2,4′-epoxy-3-methylbut-1-ol-3-yl)deoxybenzoin]",1.0,
"C=CC(C)(CO)c1cc(CC(=O)c2ccc(O)cc2O)c(O)cc1O (stereo not drawn) [compound 11, 2,4-dihydroxy-2′,4′-dihydroxy-5′-(1-hydroxy-2-methylbut-3-en-2-yl)deoxybenzoin]",0.63,pIC50 [3]: < 5.00; pIC50 [2]: < 4.70
